FN deposit inh: fibronectin deposition inhibition. 350,000 tested, 0.086% active. AID 743247. inhibition, % at 12.6 µM. AH1F fibroblasts, Alexa488-fibronectin deposition fluorescence, overnight;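 active = mean inhibition across replicates of 30% or more, regardless of how many single replicates reach that level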;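 note: positive control wells lacked labelled fibronectin entirely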
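Measured by – fluorescence 485/525 nm · System – AH1F fibroblast monolayer, labelled fibronectin deposition · Amount – 10000 cells per well · Buffer or medium – serum-reduced DMEM (2% serum) · Doses – single dose, pinned · Also added – fluorescent fibronectin at 24 nM final · Schedule – 1 h cell attachment, overnight exposure to compound and label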
HIV Env fusion: inhibitors of HIV Env-mediated cell fusion. inhibition, % at 12.3 µM. 360,000 tested, 1.1% active. HeLa-JRFL Env/CEM21 cell fusion, luciferase;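 active = mean replicate inhibition score of at least 50 and every replicate individually at or above 50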;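 note: 0% = plate neutral controls and 100% = maraviroc near 300 nM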
PglD DTNB: inhibitors of Campylobacter jejuni PglD acetyltransferase; purified PglD enzyme, DTNB colorimetric CoA detection; 360,000 tested, 0.098% active; inhibition, % at 12.5 µM; in the data active = inhibition above about 16%, passing the limit was not always enough
rRNA inh HTS: inhibits bacterial ribosomal RNA function over humanized ribosomes | E. coli WT GFP vs humanized-ribosome RFP mutants, fluorescence, 24 h; active compounds read low; DMSO median 0, no signal -100 | GFP signal change (wild-type ribosome), % (no concentration beside the values) | 350,000 tested, 1.6% active | AID 720706;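 active = significant combined selectivity score with lowered wild-type GFP, culture density cut under 30%, mutant RFP and density less affected; inactive = any of these conditions unmet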
PGC1a acetyl inh: PGC1a acetylation modulation, inhibitor mode; U2OS PGC1a acetylation, AlphaScreen anti-acetyl-lysine; with virally co-expressed GCN5 acetyltransferase; inhibition, % at 15.6 µM; 350,000 tested, 0.17% active; AID 651687;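 active = every replicate shows inhibition of at least 40%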;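 note: 0% = neutral control wells and 100% = positive control wells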
DENV2 CPE rescue: protects cells from dengue virus 2 cytopathic effect. DENV2-infected cells, cytopathic effect rescue, plate reader. CPE inhibition, % at 9.99 µM. 350,000 tested, 1.7% active. AID 651640; in the data active = CPE inhibition above about 20%, passing the limit was not always enough; tested in BHK-21 cells;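 note: 0% = median of neutral control wells and 100% = median of positive control wells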
* hit, by the source's call; ? = inconclusive; · = not tested or not shown; ! = not active in a repeat; [ ] = dose if it differs, or a comment. An excerpt weighted towards active compounds, which were near 3.5% of everything screened.

SMILES	FN deposit inh	HIV Env fusion	PglD DTNB	rRNA inh HTS	PGC1a acetyl inh	DENV2 CPE rescue
C[C@@H]1CN([C@H](C)CO)C(=O)c2cc(NC(=O)c3ccccc3)ccc2O[C@@H](C)CCCCO[C@H]1CN(C)Cc1ccccc1	0	-1[16.7 µM]	3	0	-13	13
O=C(O)c1ccc(-c2noc(-c3ccccc3Cl)n2)cc1	-1	-166	0	-16	·	3
CCC(=O)Nc1ccc2c(c1)OC[C@H](C)N(C(=O)NC(C)C)C[C@@H](C)[C@H](OC)CN(C)C2=O	-15	21[16.7 µM]	0	2	8	-5
CCC(=O)N1[C@@H]2Cn3c(ccc(C4=CCCC4)c3=O)[C@H]1[C@@H](C(=O)N[C@H](C)c1ccccc1)[C@@H]2CO	·	·	1	-4	·	5
COC(=O)[C@H]1[C@H](CO)[C@H]2Cn3c(ccc(-c4ccccc4)c3=O)[C@H]2N1Cc1ccccc1F	·	·	0	-6	·	-11
C[C@H]1CN([C@@H](C)CO)C(=O)Cc2cc(NC(=O)CCCCCC(=O)Nc3ccccc3N)ccc2O[C@@H]1CN(C)S(=O)(=O)c1ccccc1	·	11[16.7 µM]	0	1	-10	79*
CCCc1cc(C(=O)Nc2cc(C)nn2-c2ccccc2)no1	1	60*	-3	2	-8	6
O=C(NCC[C@@H]1CC[C@H](NS(=O)(=O)c2ccccc2)[C@@H](CO)O1)c1ccc2c(c1)OCO2	·	12[16.7 µM]	6	-1	4	-1
CCN(C[C@H]1N[C@@H](CO)[C@@H]1c1ccccc1)C(=O)c1ccncc1	2	·	1	1	-3	-6
O=C(CN1CCC(n2nnc3cc(F)ccc32)CC1)NC1CC1	0	46	-5	·	2	·
Cc1cc(OCC(=O)NC2CC(C)(C)NC(C)(C)C2)c(C)cc1Br	·	12	-2	0	·	42*
C[C@@H]1CCCCO[C@H](CN(C)C(=O)Nc2ccc3c(c2)OCO3)[C@H](C)CN([C@@H](C)CO)C(=O)c2cc(NC(=O)Nc3ccccc3)ccc2O1	3	-47[16.7 µM]	-2	2	-27	23*
C[C@H](CO)N1C[C@H](C)[C@@H](CN(C)C(=O)Nc2ccc(C(F)(F)F)cc2)OCCCC[C@H](C)Oc2ccc(NC(=O)c3ccncc3)cc2C1=O	-12	-15[16.7 µM]	0	-3	7	-2
C[C@@H]1CN([C@H](C)CO)C(=O)c2cc(C#C[C@@H](C)O)cnc2O[C@H]1CN(C)C(=O)c1ccc(F)cc1	1	7	2	-2	-13	43*!
C[C@H](CO)N1C[C@H](C)[C@H](CN(C)Cc2ccccc2)OCCCC[C@H](C)Oc2ccc(NC(=O)Nc3ccc4c(c3)OCO4)cc2C1=O	-3	58*[16.7 µM]	0	-10	24	3
C[C@@H]1CN([C@@H](C)CO)C(=O)CCCn2cc(nn2)CO[C@H]1CN(C)S(=O)(=O)c1cccc(F)c1	-1	14	-6	8	3	1
O=C(O)c1cc(O)c2c(c1)C(=O)c1cccc(O)c1C2=O	8	9	1	·	?	79*
Cc1ccc2nc(NC(=O)CCCC(=O)O)sc2c1	-1	69*	·	13	·	3
N#C[C@@H]1[C@@H](c2ccccc2C2=CCCC2)[C@H](CO)N1C(=O)Cc1ccncc1	4	·	·	-4	2	29*
O=C(CN1C(=O)C2CCCCC2C1=O)Nc1cccc(C(F)(F)F)c1 (stereo not drawn)	2	14	5	-15*	1	4
CC(C)NC(=O)N1Cc2cc(C(=O)NC3CCCCC3)nc(-c3cccc(-c4cccnc4)c3)c2[C@@H]1CCO	-8	35	·	-40*!	-1	4
C[C@@H]1CN([C@@H](C)CO)C(=O)c2cc(N(C)C)ccc2O[C@@H](C)CCCCO[C@H]1CN(C)Cc1ccccc1	·	-5[16.7 µM]	-1	3	-1	-20
C[C@H](O)C#Cc1cnc2c(c1)C(=O)N([C@@H](C)CO)C[C@H](C)[C@H](CN(C)Cc1ccccn1)O2	·	-16[16.7 µM]	2	4	8	-1
O=C(NCCO)N1c2ccccc2Sc2ccccc21	15	5	2	3	·	0
C[C@H]1CN([C@@H](C)CO)C(=O)c2cc(C#CCc3ccccc3)cnc2O[C@H]1CN(C)Cc1cccc(F)c1	-11	·	1	-6	·	-6
SMILES	FN deposit inh	HIV Env fusion	PglD DTNB	rRNA inh HTS	PGC1a acetyl inh	DENV2 CPE rescue
N#Cc1c(N)nc(SCc2ccccc2)c(C#N)c1-c1ccco1	·	·	0	-43*	0	·
O=C(C[C@H]1CC[C@H]2[C@@H](COC[C@H](O)CN2C(=O)Cc2ccccc2)O1)NC1CCC1	-11	·	0	3	-1	38*
CN(C)CC(=O)Nc1ccc2c(c1)[C@H]1C[C@@H](CC(=O)NCc3cc(F)ccc3F)O[C@H](CO)[C@H]1O2	·	-15[16.7 µM]	2	3	2	-8
CC(=O)N(C)C[C@@H]1Oc2ncc(/C=C/c3ccccc3)cc2C(=O)N([C@@H](C)CO)C[C@@H]1C	-2	14[16.7 µM]	-1	6	11	18
Cc1n(Cc2ccccc2)c2cc([N+](=O)[O-])ccc2[n+]1Cc1ccccc1	-7	12	1	9	9	-1
Cc1cccc(NC(=O)NC(C)CCc2ccccc2)c1 (stereo not drawn)	1	1	2	·	-11	-2
Cc1cccc(N2CCN(S(=O)(=O)c3cn(C)cn3)CC2)c1C	43*	2	1	7	-7	1
CCC(C)c1ccccc1NC(=O)c1cccnc1 (stereo not drawn)	·	·	12	-9	6	0
COc1ccc(C(CCN2CCN(c3ccccc3)CC2)c2c(OC)cc(OC)c3c(-c4ccccc4)cc(=O)oc23)cc1 (stereo not drawn)	4	3	-1	11	-20	59*
C[C@@H]1CCCCO[C@@H](CN(C)S(C)(=O)=O)[C@@H](C)CN([C@H](C)CO)C(=O)c2cc(NC(=O)CCC(F)(F)F)ccc2O1	·	-8[16.7 µM]	·	1	2	·
COc1ccc(CN(C)C(=O)CCc2ccc(S(=O)(=O)N3CCCCCC3)cc2)c(OC)c1	8	·	0	-2	-10	2
CC(C)C[C@H]1CNC(=O)C(=O)N1C[C@@H]1CCCN1C[C@H](CC(C)C)N1C[C@H](Cc2ccccc2)N(CCc2ccccc2)C(=O)C1=O	-6	-62	·	-1	·	-4
COc1ccc(CN(C)C[C@@H]2OCCCC[C@H](C)Oc3ccc(NS(=O)(=O)c4ccccc4)cc3C(=O)N([C@H](C)CO)C[C@@H]2C)cc1	-3	-3[16.7 µM]	4	0	-10	?
O=C(NCc1cccnc1)c1ccc(COc2ccc3c(c2)CCC3)o1	·	·	0	-21*	-22	4

Screening data deposited in PubChem BioAssay by Broad Institute.
